Assay results published in PubChem BioAssay AID504818 (Southern Research Specialized Biocontainment Screening …, 2011).
Where “and” joins values, the source holds several entries; their conditions need not be identical. Identical values can stand only once. Calls of active or inactive are those of the source.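 How the source made its calls: active means any dose giving under 70% viability, per first replicate; inactive means the rest.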

Tested on: not listed separately
Assay: viability loss in HEp-2 cells – cell-based, synthesized compounds, set 8, cytotoxicity control for RSV inhibitor project, SAR follow-up (AID 504818)
Details: HEp-2 viability, ATP luminescence; at 50 µM (top of the series)
Outline: (§1)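 Assay system: uninfected HEp-2 human cells, ATP-based viability; amount: 10,595 cells/well; compound dosing: eight 1:2 steps, 0.39–50 µM, 0.5% DMSO; timing: compound exposure of 6 days at 37 °C; signal: ATP luminescence (CellTiter-Glo); measure: % viability and CC50 (0–100 bounded fit); benchmarks: cell-only wells as 100% reference; replicates: each concentration tested in triplicate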

| Compound | viability |
| --- | --- |
| Cc1ccc(NC(=O)C2CCCN2S(C)(=O)=O)c(C)c1 (stereo unspecified) | 96.3% (inactive) |
| Cc1ncccc1NC(=O)[C@@H]1CCCN1S(=O)(=O)c1cccc2cccnc12 | 72.6% (inactive) |
| COc1ccc(C)cc1NC(=O)[C@@H]1CCCN1S(=O)(=O)c1cccc2cccnc12 | 82% (inactive) |
| Cc1ccc(NC(=O)C(C)NS(=O)(=O)c2cccc3cccnc23)c(C)c1 (stereo unspecified) | 77.7% (inactive) |

Tested on: HEp-2 viability, ATP luminescence
Assay: as above
Details: not given
Outline: as §1

| Compound | CC50 |
| --- | --- |
| CC(C)c1ccccc1NC(=O)[C@@H]1CCCN1S(=O)(=O)c1cccc2cccnc12 | 30.1 µM |
| Cc1ccc(C(C)(C)C)cc1NC(=O)[C@@H]1CCCN1S(=O)(=O)c1cccc2cccnc12 | 6.2 µM |
| COCCCNC(=O)c1ccc(Cn2c(=O)c3ccccc3n(Cc3cc(C)on3)c2=O)cc1 | 7 µM |
| Cc1cccc(NC(=O)[C@@H]2CCCN2S(=O)(=O)c2cccc3cccnc23)c1 | 20.8 µM |
| Cc1ccc(NC(=O)[C@H]2CCCN2S(=O)(=O)c2cccc3cccnc23)c(C)c1 | 40.9 µM |
| Cc1cc(C)cc(NC(=O)[C@@H]2CCCN2S(=O)(=O)c2cccc3cccnc23)c1 | 32.2 µM |
| Cc1ccc(C(C)C)cc1NC(=O)[C@@H]1CCCN1S(=O)(=O)c1cccc2cccnc12 | 10.6 µM |
| COCCCNC(=O)c1ccc(Cn2c(=O)c3ccccc3n(C)c2=O)cc1 | 15 µM |
| Cc1ccc(NC(=O)[C@@H]2CCCN2S(=O)(=O)c2cccc3cccnc23)c(C)c1 | 33 µM |
| Cc1ccc(NC(=O)C2CCCN2S(=O)(=O)c2cccc3ccccc23)c(C)c1 (stereo unspecified) | 18.4 µM |
| O=C(Nc1ccccc1)[C@@H]1CCCN1S(=O)(=O)c1cccc2cccnc12 | 38.4 µM |
| Cc1cccc(NC(=O)[C@@H]2CCCN2S(=O)(=O)c2cccc3cccnc23)c1C | 49.5 µM |
| COCCCNC(=O)c1ccc(Cn2c(=O)c3ccc(Br)cc3n(Cc3ccc(C)cc3)c2=O)cc1 | 39 µM |
| Cc1ccc(NC(=O)[C@@H]2CCCN2S(=O)(=O)c2cccc3cccnc23)cc1 | 33.1 µM |
| Cc1ccc(C)c(NC(=O)[C@@H]2CCCN2S(=O)(=O)c2cccc3cccnc23)c1 | 36.2 µM and 32.9 µM |
| Cc1ccc(Cl)cc1NC(=O)[C@@H]1CCCN1S(=O)(=O)c1cccc2cccnc12 | 9.25 µM |
| Cc1ccc(Cn2c(=O)n(Cc3ccc(C(=O)NC(C)(C)C)cc3)c(=O)c3ccccc32)cc1 | 10.2 µM |
| Cc1ccc(F)cc1NC(=O)[C@@H]1CCCN1S(=O)(=O)c1cccc2cccnc12 | 22.5 µM |
| CCCn1c(=O)n(Cc2ccc(C(=O)NCCCOC)cc2)c(=O)c2ccccc21 | 22.8 µM |
| Cc1ccc(Cl)c(NC(=O)[C@@H]2CCCN2S(=O)(=O)c2cccc3cccnc23)c1 | 13.6 µM |
| Cc1ccc(NC(=O)C2CCCN2S(=O)(=O)c2cccc3cccnc23)c(C)c1 (stereo unspecified) | 33.4 µM |
| Cc1ccc(C(F)(F)F)cc1NC(=O)[C@@H]1CCCN1S(=O)(=O)c1cccc2cccnc12 | 3.7 µM |
